≈ marks a conversion by molar mass, not a printed value. Where a SMILES comes first, the peptide text is derived from it. [ ]: non-standard residue; d: D form. Orn = NCCC[C@H](N)C(=O)O
Assays:
Staphylococcus aureus [1] = assay: Antimicrobial activity against methicillin-resistant Staphylococcus aureus ATCC 49775 by broth dilution method; format: functional
In short: (§1)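 Frozen (−70 °C) stocks grown at 35 °C on Columbia sheep-blood agar, suspended in physiological saline to OD595 0.1, diluted 100×; 2 µL inoculum into 50 µL cation-adjusted Mueller Hinton II broth in 96-well plates. Peptides dissolved in methanol (4 g/L), diluted in water, two-fold serial dilutions in broth (64–1 mg/L). Incubation at 35 °C, 24–48 h; MIC = lowest concentration inhibiting growth.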

Staphylococcus aureus [2] = assay: Antimicrobial activity against methicillin-resistant Staphylococcus aureus N133 by broth dilution method; format: functional; in short: as §1
Staphylococcus aureus [3] = assay: Antimicrobial activity against Staphylococcus aureus ATCC 29213 by broth dilution method; format: functional; in short: as §1
Escherichia coli = assay: Antimicrobial activity against Escherichia coli ATCC 25922 by broth dilution method; format: functional
In short: (§2)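 Stored at −70 °C, grown at 35 °C on Columbia sheep-blood agar, then suspended in physiological saline to OD 0.1 AU at 595 nm and diluted 100× in saline. 2 µL inoculum was added to 50 µL cation-adjusted Mueller Hinton II broth. Peptides in methanol (4 g/L stock) were diluted in water, then two-fold in broth (64–1 mg/L). Incubation was 35 °C for 24–48 h. MIC is the lowest concentration inhibiting growth.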

Staphylococcus aureus [4] = assay: Antimicrobial activity against methicillin-resistant Staphylococcus aureus N229 by broth dilution method; format: functional; in short: as §1
[5] = Therapeutic index, concentration required to achieve 100% hemolysis in erythrocyte to MIC for Escherichia coli ATCC 25922; settings: erythrocytes
In short: (§3)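 Therapeutic index was taken as the concentration for 100% haemolysis divided by MIC for the given strain.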

Bacillus cereus = assay: Antimicrobial activity against Bacillus cereus ATCC 11778 by broth dilution method; format: functional; in short: as §2
[6] = Therapeutic index, concentration required to achieve 100% hemolysis in erythrocyte to MIC for Staphylococcus aureus ATCC 29213; settings: erythrocytes; in short: as §3
Staphylococcus aureus [7] = assay: Antimicrobial activity against methicillin-resistant Staphylococcus aureus isolate 1110301981 by broth dilution method; format: functional; in short: as §1
Enterococcus faecalis = assay: Antimicrobial activity against Enterococcus faecalis ATCC 29212 by broth dilution method; format: functional; in short: as §2
Pseudomonas aeruginosa = assay: Antimicrobial activity against Pseudomonas aeruginosa ATCC 27853 by broth dilution method; format: functional; in short: as §2
[8] = Toxicity in Erythrocyte assessed as concentration required to achieve 100% hemolysis after 4 hrs; format: cell-based
In short: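 Heparinized fresh blood was centrifuged (1000g, 10 min, 10 °C). Erythrocytes were washed three times in 0.85% saline and diluted to a 1/25 packed volume. Peptides were prepared as a 1.5 mM stock in 30% DMSO/0.5 mM saline and serially two-fold diluted in triplicate rows. 1% Triton-X served as the full-lysis control. Incubation was 37 °C for 4 h, then centrifugation; supernatant was read. Value is the concentration giving 100% lysis.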

Staphylococcus aureus [9] = assay: Antimicrobial activity against community acquired methicillin-resistant Staphylococcus aureus isolate 1110301146 by broth dilution method; format: functional; in short: as §1
Staphylococcus aureus [10] = assay: Antimicrobial activity against methicillin-resistant Staphylococcus aureus ATCC 43300 by broth dilution method; format: functional; in short: as §1
[11] = system: Staphylococcus epidermidis; assay: Antimicrobial activity against Staphylococcus epidermidis ATCC 12228 by broth dilution method; format: functional; in short: as §2

Structure (SMILES)	MIC (Staphylococcus aureus [1])	MIC (Staphylococcus aureus [2])	MIC (Staphylococcus aureus [3])	MIC (Escherichia coli)	MIC (Staphylococcus aureus [4])	selectivity ratio [5]	MIC (Bacillus cereus)	selectivity ratio ([6]; read-out: Ratio)	MIC (Staphylococcus aureus [7])	MIC (Enterococcus faecalis)	MIC (Pseudomonas aeruginosa)	Activity [8]	MIC (Staphylococcus aureus [9])	MIC (Staphylococcus aureus [10])	MIC [11]	selectivity ratio ([6]; read-out: TI)
CC(C)C[C@@H]1NC(=O)[C@H](CCCN)NC(=O)[C@H](C(C)C)NC(=O)[C@H](CCCN)NC(=O)[C@@H]2CCCN2C(=O)[C@@H](Cc2ccccc2)NC(=O)[C@H](CCCN)NC(=O)[C@H](CC(C)C)NC(=O)[C@H](CCCN)NC(=O)[C@H](C(C)C)NC(=O)[C@H](CCCN)NC(=O)[C@@H]2CCCN2C(=O)[C@@H](Cc2ccccc2)NC(=O)[C@H](CCCN)NC1=O	64 µg/mL (≈ 40 µM)	> 64 µg/mL	64 µg/mL (≈ 40 µM)	32 µg/mL (≈ 20 µM)	64 µg/mL (≈ 40 µM)	11.7	32 µg/mL (≈ 20 µM)	11.7	64 µg/mL (≈ 40 µM)	> 64 µg/mL	64 µg/mL (≈ 40 µM)	> 500 µM	64 µg/mL (≈ 40 µM)	> 64 µg/mL	8 µg/mL (≈ 5.01 µM)	
CC(C)C[C@@H]1NC(=O)[C@H](CCCN)NC(=O)[C@H](C(C)C)NC(=O)[C@H](CCCN)NC(=O)[C@@H]2CCCN2C(=O)[C@@H](Cc2ccccc2)NC(=O)[C@H](CCCN)NC(=O)[C@H](CC23CC4CC(CC(C4)C2)C3)NC(=O)[C@H](CCCN)NC(=O)[C@H](C(C)C)NC(=O)[C@H](CCCN)NC(=O)[C@@H]2CCCN2C(=O)[C@@H](Cc2ccccc2)NC(=O)[C@H](CCCN)NC1=O	8 µg/mL (≈ 4.73 µM)	8 µg/mL (≈ 4.73 µM)	16 µg/mL (≈ 9.47 µM)	16 µg/mL (≈ 9.47 µM)	16 µg/mL (≈ 9.47 µM)	7.8	8 µg/mL (≈ 4.73 µM)	7.8	8 µg/mL (≈ 4.73 µM)	32 µg/mL (≈ 18.9 µM)	16 µg/mL (≈ 9.47 µM)	125 µM	16 µg/mL (≈ 9.47 µM)	8 µg/mL (≈ 4.73 µM)	8 µg/mL (≈ 4.73 µM)	
CC(C)C[C@@H]1NC(=O)[C@H](CCCN)NC(=O)[C@H](C(C)C)NC(=O)[C@H](CCCN)NC(=O)[C@@H]2CCCN2C(=O)[C@@H](Cc2ccccc2)NC(=O)[C@H](CCCN)NC(=O)[C@H](CC(C)C)NC(=O)[C@H](CCCN)NC(=O)[C@H](C23CC4CC(CC(C4)C2)C3)NC(=O)[C@H](CCCN)NC(=O)[C@@H]2CCCN2C(=O)[C@@H](Cc2ccccc2)NC(=O)[C@H](CCCN)NC1=O	8 µg/mL (≈ 4.73 µM)	8 µg/mL (≈ 4.73 µM)	16 µg/mL (≈ 9.47 µM)	16 µg/mL (≈ 9.47 µM)	8 µg/mL (≈ 4.73 µM)	15.6	8 µg/mL (≈ 4.73 µM)	7.8	8 µg/mL (≈ 4.73 µM)	32 µg/mL (≈ 18.9 µM)	8 µg/mL (≈ 4.73 µM)	125 µM	16 µg/mL (≈ 9.47 µM)	8 µg/mL (≈ 4.73 µM)	4 µg/mL (≈ 2.37 µM)	
CC(C)C[C@@H]1NC(=O)[C@H](CCCN)NC(=O)[C@H](C(C)C)NC(=O)[C@H](CCCN)NC(=O)[C@@H]2CCCN2C(=O)[C@@H](Cc2ccccc2)NC(=O)[C@H](CCCN)NC(=O)[C@H](CC23CC4CC(CC(C4)C2)C3)NC(=O)[C@H](CCCN)NC(=O)[C@H](C23CC4CC(CC(C4)C2)C3)NC(=O)[C@H](CCCN)NC(=O)[C@@H]2CCCN2C(=O)[C@@H](Cc2ccccc2)NC(=O)[C@H](CCCN)NC1=O	16 µg/mL (≈ 8.98 µM)	16 µg/mL (≈ 8.98 µM)	8 µg/mL (≈ 4.49 µM)	16 µg/mL (≈ 8.98 µM)	16 µg/mL (≈ 8.98 µM)	3.9	1 µg/mL (≈ 0.561 µM)	3.9	16 µg/mL (≈ 8.98 µM)	8 µg/mL (≈ 4.49 µM)	8 µg/mL (≈ 4.49 µM)	31.3 µM	16 µg/mL (≈ 8.98 µM)	16 µg/mL (≈ 8.98 µM)	4 µg/mL (≈ 2.24 µM)	
CC(C)C[C@@H]1NC(=O)[C@H](CCCN)NC(=O)[C@H](C23CC4CC(CC(C4)C2)C3)NC(=O)[C@H](CCCN)NC(=O)[C@@H]2CCCN2C(=O)[C@@H](Cc2ccccc2)NC(=O)[C@H](CCCN)NC(=O)[C@H](CC(C)C)NC(=O)[C@H](CCCN)NC(=O)[C@H](C23CC4CC(CC(C4)C2)C3)NC(=O)[C@H](CCCN)NC(=O)[C@@H]2CCCN2C(=O)[C@@H](Cc2ccccc2)NC(=O)[C@H](CCCN)NC1=O	8 µg/mL (≈ 4.49 µM)	8 µg/mL (≈ 4.49 µM)	8 µg/mL (≈ 4.49 µM)	16 µg/mL (≈ 8.98 µM)	8 µg/mL (≈ 4.49 µM)	2	2 µg/mL (≈ 1.12 µM)	3.9	8 µg/mL (≈ 4.49 µM)	8 µg/mL (≈ 4.49 µM)	16 µg/mL (≈ 8.98 µM)	31.3 µM	8 µg/mL (≈ 4.49 µM)	8 µg/mL (≈ 4.49 µM)	8 µg/mL (≈ 4.49 µM)	
CC(C)C[C@@H]1NC(=O)[C@H](CCCN)NC(=O)[C@H](C(C)C)NC(=O)[C@@H]2CCCN2C(=O)[C@@H](Cc2ccccc2)NC(=O)[C@H](CC(C)C)NC(=O)[C@H](CCCN)NC(=O)[C@H](C(C)C)NC(=O)[C@@H]2CCCN2C(=O)[C@@H](Cc2ccccc2)NC1=O [GRAMICIDIN S] (cyclo(L[dF]PV[Orn]L[dF]PV[Orn]))	8 µg/mL (≈ 7.01 µM)	16 µg/mL (≈ 14 µM)	32 µg/mL (≈ 28 µM)	64 µg/mL (≈ 56.1 µM)	8 µg/mL (≈ 7.01 µM)	2	8 µg/mL (≈ 7.01 µM)		16 µg/mL (≈ 14 µM)	8 µg/mL (≈ 7.01 µM)	32 µg/mL (≈ 28 µM)	62.5 µM	16 µg/mL (≈ 14 µM)	8 µg/mL (≈ 7.01 µM)	8 µg/mL (≈ 7.01 µM)	2
